# Screening data as filed in PubChem.
# CAL PDZ FP-1 = untagged CAL PDZ binding inhibitors, primary screen, biochemical, fluorescence polarization, HTS; Golgi-associated PDZ and coiled-coil motif-containing protein (Homo sapiens), Q9HD26; purified CAL PDZ, TMR-peptide fluorescence polarization, 1 h; inhibition, % at 24.9 µM; hit rate 0.92% among 300,000;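 active = mean inhibition of at least 30% with at least half of replicates also reaching 30%; inconclusive = no clear call, values can overlap the other calls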;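 also: 0% = DMSO neutral control and 100% = excess unlabeled competitor peptide PRC23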
# Cneo AK release = Cryptococcus neoformans cell lysis inducers, primary screen, AK release luminescence, single concentration; C. neoformans lysis, adenylate kinase release luminescence, 4 h; normalised: neutral wells 0, clomiphene wells 100; lysis activity, % at 15 µM; hit rate 0.2% among 360,000; AID 651654, 2012;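 active = mean lysis activity across replicates of at least 80%, whatever share of replicates individually reach that level; inactive = mean lysis activity below 80%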
#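 Material: C. neoformans cells | Amount: Yeast cell density of 5 × 10^6 cells/mL | Medium: Fresh YPD growth medium | Dosing: Single dose | Times: Static 4 h at 37 °C with compound, 1 h detection | Detection: AK luminescence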
# CAL PDZ FP-2 = CAL PDZ peptide-binding inhibitors, primary screen, biochemical, fluorescence polarization, Cer-tagged CAL PDZ, HTS; Golgi-associated PDZ and coiled-coil motif-containing protein (Homo sapiens), Q9HD26; purified CAL PDZ, TMR-peptide fluorescence polarization, 1 h; hit rate 0.02% among 330,000; inhibition, % at 20 µM;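 active = highest replicate inhibition of at least 40%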;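 also: plate controls were DMSO neutral control wells for no effect and unlabeled competitor peptide control wells for full effect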
#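 Material – purified CerCALP PDZ construct · Detection – FP readout, S and P plane fluorescence · Measure – percent inhibition from loss of millipolarization · Controls – unlabelled peptide for full inhibition, DMSO wells as neutral · Probe or stimulus – TMR-labelled reporter peptide T*-PRC34 bound in PDZ groove · Times – 1 h at RT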
# miR122 inh = miR-122 Renilla sensor signal increase in Huh7, primary screen, miR-122 inhibitor project, cell-based, single point, plate reader; Huh7 miR-122 Renilla luciferase sensor, 48 h; neutral wells = 0, positive control = 100; activation (reporter increase), % at 12.5 µM; hit rate 0.3% among 340,000; AID 602342, 2012;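 active = mean replicate activation score at least 90 and every replicate individually at or above 90; inconclusive = only one of the two criteria met; inactive = neither criterion met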;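 also: higher luciferase means less miR-122 activity so hits act as miR-122 inhibitors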
# PglD inh = C. jejuni PglD acetyltransferase inhibitors, primary screen, biochemical, DTNB colorimetric, single point | UDP-N-acetylbacillosamine N-acetyltransferase PglD (Campylobacter jejuni) | inhibition, % at 12.5 µM | hit rate 0.098% among 360,000 | AID 602405, 2012 | purified PglD enzyme, DTNB colorimetric CoA detection; in the data active = inhibition above about 16%, passing the limit was not always enough; inconclusive = no clear call, values can overlap the other calls
# Starred values were filed as active, the others as inactive; ? = inconclusive; . = not tested or not shown; ! = not active in a repeat; [ ] = another dose, or the depositor's remark. Rows were chosen to be rich in hits. Some 1.1% of all compounds tested hit in one or more screens of this group.
SMILES,CAL PDZ FP-1,Cneo AK release,CAL PDZ FP-2,miR122 inh,PglD inh
CN(c1cccc(NC(=O)c2ccc(Cl)c(S(=O)(=O)Nc3ccccc3)c2)c1)S(C)(=O)=O,-2.8,0.0,-2.8,197.0*,-1.4
COc1ccc(S(=O)(=O)Nc2ccc(C)c(S(=O)(=O)N3CCOCC3)c2)cc1[N+](=O)[O-],-3.9,-1.0,-0.1,98.2*,-2.2
N#Cc1ccccc1NC(=O)COC(=O)COc1ccccc1[N+](=O)[O-],35.4*,.,-0.5,.,.
Cc1noc(C)c1NC(=O)N(C)C[C@@H]1Oc2ccc(NC(=O)Nc3ccc(C(F)(F)F)cc3)cc2C(=O)N([C@@H](C)CO)C[C@H]1C,.,2.3,.,6.1[16.7 µM],-0.7
COc1ccc(-c2cn3ccccc3n2)cc1[N+](=O)[O-],-2.3,.,-0.6,.,.
COc1ccc(S(=O)(=O)N(C)C[C@@H]2Oc3ccc(NS(C)(=O)=O)cc3CC(=O)N([C@@H](C)CO)C[C@@H]2C)cc1,.,51.6,.,0.5[16.7 µM],-2.3
COc1ccccc1OCCC(=O)OCC(=O)Nc1ccc(Br)cc1F,54.1*,.,-1.3,.,.
CCCCNC(=O)CC1S/C(=N/N=C/c2ccc(OC)cc2)NC1=O (stereo unspecified),0.7,.,-0.7,.,.
CCCc1cc(=O)oc2cc(C)cc(OCC(=O)NCc3cccnc3)c12,40.9*,21.6,-1.6,-2.2,0.4
Cc1cccc(CC(=O)NCC(=O)NCc2cc(=O)n(C)c(=O)n2C)c1,62.1*,-2.0,-1.0,-9.1,-1.9
C[C@@H]1CCCCO[C@@H](CN(C)S(C)(=O)=O)[C@H](C)CN([C@H](C)CO)C(=O)c2cc(N(C)C)ccc2O1,.,-6.7,.,2.4[16.7 µM],-1.3
COCC(C)n1c(SCC(=O)N2CC(=O)Nc3ccccc32)nc2ccccc2c1=O (stereo unspecified),46.7*,0.0,-1.8,.,2.6
CN1c2ccc(-c3cccc(F)c3)cc2[C@@H]2[C@@H](CCN2C(=O)C2CC2)[C@H]1CO,.,-0.6,.,5.8[16.7 µM],2.1
COC(=O)C[C@H]1CC[C@@H]2[C@@H](COc3ccc(NC(=O)c4ccc(OC)cc4)cc3C(=O)N2C)O1,.,-5.2,.,-16.7[16.7 µM],-1.0
Cc1noc(C)c1NC(=O)Nc1ccc2c(c1)C(=O)N([C@H](C)CO)C[C@@H](C)[C@H](CN(C)C(=O)Nc1ccc(F)cc1)OCCCC[C@@H](C)O2,.,98.5*,.,5.6[16.7 µM],-3.9
C[C@H]1CN([C@@H](C)CO)C(=O)c2cc(/C=C/c3ccccc3)cnc2O[C@@H]1CN(C)S(C)(=O)=O,.,3.3,.,-3.6[16.7 µM],1.4
CCN(CC)S(=O)(=O)c1ccc(NS(=O)(=O)c2ccc(C)c(C)c2)cc1,-3.4,0.0,-0.2,182.9*,-2.6
C[C@H](CO)N1C[C@H](C)[C@@H](CN(C)Cc2ccc(Cl)c(Cl)c2)Oc2c(NS(=O)(=O)c3ccccc3)cccc2C1=O,.,-3.1,.,105.6*![16.7 µM],-2.1
CCOc1cc(/C=N/n2c(C)nc3sc(C)c(C)c3c2=O)ccc1O,72.0*,.,-0.3,.,.
Cc1cc(C(=O)COC(=O)c2ccc(Cl)c(S(N)(=O)=O)c2)c(C)n1C1CC1,40.6*,-1.4,-1.0,.,-1.1
CCN1C(c2ccccc2)=C(c2ccccc2)S/C1=C\C=C1/SC(=S)N(C)C1=O,-6.9,.,-6.8,.,.
COc1cccc(NC(=O)N[C@@H]2C=C[C@@H](CC(=O)NCc3ccccn3)O[C@H]2CO)c1,.,14.7,.,.,-1.5
CCOc1cc(C(=S)N2CCOCC2)ccc1OC(=O)c1ccccc1,-2.5,-2.1,-0.7,-3.4,-5.4
O=C(CSc1ccccc1F)Nc1ccc(N2CCOCC2)cc1,.,0.2,0.0,-5.2,1.5
Cc1nnsc1C(=O)Nc1cccc(Cl)c1,73.8*,-10.2,-0.6,-8.1,0.4
SMILES,CAL PDZ FP-1,Cneo AK release,CAL PDZ FP-2,miR122 inh,PglD inh
CC(O)c1nc2ccccc2n1CCCCOc1ccccc1 (stereo unspecified),-10.8,0.4,-0.4,-4.3,-0.8
Cc1cc(Br)cc(Cl)c1OC(=O)c1ccncc1,47.2*,0.5,-1.9,3.1,6.4
O=C(CCCNC(=O)c1ccc(Cl)cc1)Nc1ncccc1O,-2.5,1.2,-2.6,-6.5,-2.8
COCC(C)n1c(SCC(=O)NC(=O)Cc2ccccc2)nc2ccccc2c1=O (stereo unspecified),-17.8,0.1,-2.5,143.9*,4.2
Cc1cc(O)c(Sc2ccc(Cl)cc2)c(=O)[nH]1,54.8*,.,0.5,.,.
Cc1cc(C(=O)Nc2cccc3c2O[C@H](CN(C)Cc2ccc(C(F)(F)F)cc2)[C@H](C)CN([C@@H](C)CO)C3=O)n(C)n1,.,0.1,.,-4.4[16.7 µM],-1.5
COc1ccc2oc(C(=O)OCC(=O)NCc3ccco3)c(C)c2c1,2.5,1.8,-2.6,-2.8,-3.9
CC(=O)Nc1ccc(S(=O)(=O)Nc2cccc(-c3csc(C)n3)c2)cc1,-0.6,9.7,-3.7,283.4*,7.8
C[C@@H]1CN([C@@H](C)CO)C(=O)c2cccc(NC(=O)Nc3ccccc3)c2O[C@H]1CN(C)S(C)(=O)=O,.,1.1,.,-1.2[16.7 µM],-2.7
CC(C)(C)NC(=O)/C(=C/c1ccccc1F)NC(=O)c1ccc([N+](=O)[O-])cc1,-3.9,.,0.5,-2.0,.
CC(C)CNC(=O)c1cccc(NC(=O)c2ccccc2-c2ccccc2C(=O)O)c1,88.6*,0.4,.,-0.2,-0.8
COCc1nnc(NS(=O)(=O)c2c(C)cc(C)cc2C)s1,34.8*,0.2,.,-13.9,3.6
Cc1ccc(NC(=S)NCc2ccc(Cl)cc2)c(OC(F)F)c1,1.0,344.1*,-2.6,.,-2.2
C[C@@H]1CN([C@H](C)CO)S(=O)(=O)c2ccc(C3=CCCCC3)cc2O[C@H]1CN(C)C(=O)Cc1cccnc1,.,2.0,.,1.2,4.6
CCN(CC)CC(=O)NCC1(c2ccccc2)CCOCC1,70.1*,-2.0,-2.3,0.1,-0.1
CCCCn1c(NC(=O)c2ccc(Br)o2)c(S(=O)(=O)c2ccccc2)c2nc3ccccc3nc21,.,0.4,-2.0,165.1*,-3.9
COc1cc(OC)cc(C(=O)OC(C)C(=O)NC2CCCc3ccccc32)c1 (stereo unspecified),61.2*,-2.2,-0.4,-3.7,1.8
CN(C(=O)c1cccc(C(F)(F)F)c1)C1CCCc2ccccc21 (stereo unspecified),52.5*,-1.0,-0.8,0.5,3.5
